Here are results for 18 molecules from publication PMC8176898 (Journal of the American Chemical Society, 2021).

Changes are numbered by the printed parent chain. Names and notes keep the numbering of the source. Ends that are not written are not given here.

The chains are these.
T1: human Mint2-PTB-ARM (Mint2-PARM), PARMHis6, residues 364-570 (human, UniProt Q99767 364-570)
T1 sequence (looked up): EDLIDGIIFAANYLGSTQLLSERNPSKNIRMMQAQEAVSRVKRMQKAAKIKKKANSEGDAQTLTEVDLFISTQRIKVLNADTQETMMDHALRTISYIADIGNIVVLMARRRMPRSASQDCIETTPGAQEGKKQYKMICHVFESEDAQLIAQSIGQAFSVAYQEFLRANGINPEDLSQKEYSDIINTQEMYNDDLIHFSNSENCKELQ

T2: Mint2-PARM D462A (human, UniProt Q99767 364-570, D462A)
T2 sequence (looked up): T1 sequence (looked up) with D99A

B1: Mint2-PARM F520A (domain or fragment, human, UniProt Q99767 364-570, looked up)
chain: T1 sequence (looked up) with F157A
B2: semisynthetic Mint2-pPARMSS S458σ (domain or fragment, human, UniProt Q99767 364-570, looked up)
chain: T1 sequence (looked up) with R92K, C120A, C138A, C203A
modifications: backbone amide-to-ester at S458 (α-hydroxy acid, S458σ)
B3: semisynthetic Mint2-pPARMSS D462δ (domain or fragment, human, UniProt Q99767 364-570, looked up)
chain: T1 sequence (looked up) with R92K, C120A, C138A, C203A
modifications: backbone amide-to-ester at D462 (α-hydroxy acid, D462δ)
B4: Mint2-PARM Y459A (domain or fragment, human, UniProt Q99767 364-570, looked up)
chain: T1 sequence (looked up) with Y96A
B5: TAMRA-APP_(C-term) probe, (TAMRA)-NNG-QNGYENPTYKFFEQMQN (peptide)
peptide: {TAMRA}-NNGQNGYENPTYKFFEQMQN
B6: human Mint2-PARM Y459A/F520A (hMint2^Y459A/F520A) (domain or fragment, UniProt Q99767 364-570, looked up)
chain: T1 sequence (looked up) with Y96A, F157A
B7: Mint2-PARM L454A (domain or fragment, human, UniProt Q99767 364-570, looked up)
chain: T1 sequence (looked up) with L91A

Series [1] deals with Aβ42 levels, primary cortical neurons (APPswe/PS1ΔE9). In words: Aβ42 ELISA of conditioned medium of APPswe/PS1ΔE9 neurons. Format: cell-based, mouse. The note with it: 24 h incubation. On the technique in general: In an ELISA, binding on a coated surface is turned into a signal by an enzyme label.
For series [2], the system named is primary cortical neurons (APPswe/PS1ΔE9). In words: LDH release. The note with it: after 24 h of treatment, TAT-14 10 μM; same conditioned medium as ELISA. In general terms: LDH in the medium is a marker of cell lysis.
The nature of series [3]: In vitro hepatic clearance, mouse liver microsomes. Format: in vitro ADME. In general terms: Liver microsomes are a subcellular fraction often used to study metabolism.
Series [4] is described as follows: In vitro human plasma stability. In kind it is in vitro ADME. An outline of the steps: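 Test peptides incubated in human plasma at 37 °C for up to 24 h. At various time points, peptide was extracted and quantified by UPLC. A buffer-only control was run alongside. Mean ± SEM, n = 3.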
The subject of series [5] is primary neurons. In words: Neuronal cell viability. Particulars: colorimetric readout of metabolic activity.
The target in series [6] is T1, human Mint2-PTB-ARM (Mint2-PARM), …. In words: fluorescence polarisation.
Series [7] concerns the target B5. In words: fluorescence polarisation.
Series [8] addresses T2, Mint2-PARM D462A. In words: fluorescence polarisation.

As for `C[C@H](NC(=O)Cc1cc(F)cc(F)c1)C(=O)NC(C(=O)OC(C)(C)C)c1ccccc1` (stereo partly drawn) [DAPT, N-[N-(3,5-difluorophenacetyl)-l-alanyl]-s-phenyl-glycine tert-butyl ester, reference compound], in series [1] (concentration not given), the “reduction of Aβ42 levels (positive control)” value was 47%. Also, the “LDH release relative to vehicle control (in words)” value in series [2] is “low LDH levels”.
What is called microsomal CLint is the capacity of the preparation to metabolise the compound, expressed as a volume cleared per time. A higher microsomal CLint goes with rapid turnover. A word on the half-life: it is how long it takes for the measured level to halve. A high value points to slow loss. In turn, NGYENPTYKFFE [APPWT peptide] came in with a microsomal CLint in series [3] of 15.4 ± 2.5 µL/min/mg. Also, the “half-life (T1/2) in human plasma” value in series [4] (37 °C, up to 24 h, UPLC read-out, n = 3) is on record as less than 30 min. In series [4] (human), the half-life was determined as 26 min.
In the case of “cyclo(DLATEPAK(Dap)-14 (bicyclic or more) [MiniAp4-14]”, in series [1] (10 μM, vehicle 0.25% DMSO), the “reduction of Aβ42 levels relative to vehicle control” value was “did not affect Aβ42 production”. Moreover, the “adverse effect on cell viability over the concentration curve (in words)” value in series [5] was “no toxicity”.
What is called Ki is a measure of affinity in units of concentration, obtained from inhibition or displacement. A higher Ki goes with weaker binding. In series [6], NGYENPTYKFFE [APPWT peptide (NGYENPTYKFFE; residues 755-766)] returned an inhibition constant (Ki) of 4 ± 0.2 µM.
Still for that read-out and setting: the value for NGYEQPTYKFFE (peptide, UniProt P05067 755-766, looked up) [APPWT peptide N759Q] was not below 500 µM.
For NGYENPTYKAFE (peptide, UniProt P05067 755-766, looked up) [APPWT peptide F764A], the “fold decrease in affinity relative to the APPWT peptide” value in series [6] was found to be 14 fold.
With NGYENPTYKFWE (peptide, UniProt P05067 755-766, looked up) [APPWT peptide F765W], the binding result in series [6] was “binds”.
Same read-out and setting: the entry for NGYENPTWKFFE (peptide, UniProt P05067 755-766, looked up) [APPWT peptide Y762W] is “binds”; for NGYENPTYKWFE (peptide, UniProt P05067 755-766, looked up) [APPWT peptide F764W] it is “binds”.
As for NGYENPTYKFAE (peptide, UniProt P05067 755-766, looked up) [APPWT peptide F765A], in series [6], the “fold decrease in affinity relative to the APPWT peptide” value was determined as 18 fold.
Same read-out and setting: the value for NGAENPTYKFFE (peptide, UniProt P05067 755-766, looked up) [APPWT peptide Y757A] was 76 fold.
As to B1, in series [7], the “fold reduction in affinity relative to Mint2-PARM^WT” value was 45 fold.
Take B2: the “fold reduction in affinity relative to wild type” value in series [7] worked out at 14 fold.
With B3, the “fold reduction in affinity relative to wild type” value in series [7] was 25 fold.
For B4, the “fold reduction in affinity relative to Mint2-PARM^WT” value in series [7] is more than 10 fold.
Take B5: the binding result in series [8] and in series [6] was “binds” throughout.
As to B6, the “fold decrease in affinity relative to wild-type Mint2-PARM” value in series [7] amounted to 72 fold.
In the case of B7, the “fold reduction in affinity relative to Mint2-PARM^WT” value in series [7] was more than 10 fold.
